We go through 17 compounds from ChEMBL document CHEMBL5120933, “Direct-to-Biology Accelerates PROTAC Synthesis and the Evaluation of Linker Effects on Permeability and Degradation” (ACS Med Chem Lett, 2022).

Test [1] concerns HEK293. Briefly: Cytotoxicity against human HEK293 cells assessed as inhibition of cell viability incubated for 30 mins in presence of CRBN-tracer by nanoBRET assay. The test is classed as functional, cell-based.
Test [2] concerns the target Protein cereblon/Bromodomain-containing protein 4 (Homo sapiens, UniProt O60885+Q96SW2). Briefly: PROTAC activity at […]/BRD4 in human HEK293T cells assessed as degradation of BRD4 incubated for 24 hrs by HiBiT assay. In kind it is cell-based.
The target of test [3] is Bromodomain-containing protein 4 (Homo sapiens) (UniProt O60885). Briefly: Relative binding affinity to BRD4 (unknown origin).
The subject of test [4] is HEK293. Briefly: Cytotoxicity against permeabilized HEK293 cells assessed as inhibition of cell viability incubated for 30 mins in presence of CRBN-tracer by nanoBRET assay. The test is classed as functional, cell-based, Homo sapiens. Summed up: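 Transfected HEK293 cells (NanoLuc-CRBN plus DDB1), thawed from frozen into phenol-red-free Opti-MEM (500,000 cells/mL). Wells held CRBN-tracer (7.5 nL) and 11-pt 3-fold titrations (50 uM top assay concentration); 18 uL cells added, then 2 uL 0.5 mg/mL digitonin, 30 min at room temperature. NanoBRET substrate 1:166, no extracellular inhibitor; BRET luminescence at 450-480 nm and 610-LP.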

In test [5] the test system is HEK293. Briefly: Cytotoxicity against human HEK293 cells assessed as inhibition of cell viability at […] incubated for 30 mins by cell titer-glo assay relative to control. The test is classed as functional.
Test [6] relates to HEK293. Briefly: Cytotoxicity against human HEK293 cells assessed as inhibition of cell viability incubated for 24 hrs by cell titer-glo assay. Conditions: HEK293, 24 h.
Test [7] deals with HEK293. In words: Cytotoxicity against human HEK293 cells assessed as inhibition of cell viability at 10 uM incubated for 30 mins by cell titer-glo assay relative to control. Conditions: HEK293, 0.5 h. In kind it is functional.
The subject of test [8] is HEK293. Briefly: Cytotoxicity against human HEK293 cells assessed as inhibition of cell viability at 12 uM incubated for 30 mins by cell titer-glo assay relative to control. In kind it is functional. Conditions: HEK293, 0.5 h.
Where [9] appears, read: Homo sapiens, HEK293, 0.5 h, read-out: Emax.

Sequence of Protein cereblon/Bromodomain-containing protein 4 (Q96SW2 whole entry, looked up, other chains not shown): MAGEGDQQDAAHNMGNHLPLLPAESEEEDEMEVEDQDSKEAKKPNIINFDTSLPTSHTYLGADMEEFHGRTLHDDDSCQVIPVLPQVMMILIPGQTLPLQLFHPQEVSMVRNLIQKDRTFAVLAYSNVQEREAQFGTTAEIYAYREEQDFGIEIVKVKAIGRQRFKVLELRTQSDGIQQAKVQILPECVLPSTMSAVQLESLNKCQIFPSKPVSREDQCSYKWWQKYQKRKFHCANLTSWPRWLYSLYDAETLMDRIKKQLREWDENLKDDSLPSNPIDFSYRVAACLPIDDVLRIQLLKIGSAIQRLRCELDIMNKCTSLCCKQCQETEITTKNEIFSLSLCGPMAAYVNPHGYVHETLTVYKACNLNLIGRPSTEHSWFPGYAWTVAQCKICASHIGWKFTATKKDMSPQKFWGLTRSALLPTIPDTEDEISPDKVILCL

In the case of `Cc1ccc(C(=O)N(C)[C@H]2C[C@H](NC(=O)C[C@@H]3N=C(c4ccc(Cl)cc4)c4c(sc(C)c4C)-n4c(C)nnc43)C2)cc1N1CCC(=O)NC1=O`, in test [1] (Homo sapiens, HEK293, 0.5 h), the IC50 was 2100 nM. For the same compound, in test [2], the DC50 was more than 20000 nM. Also, the relative binding affinity (RBA) in test [3] stood at 6.4.
`Cc1ccc(C(=O)ON2C(=O)CCC2=O)cc1N1CCC(=O)NC1=O`: the IC50 worked out at 22200 nM in test [1] (Homo sapiens, HEK293, 0.5 h) and 6040 nM in test [4] (Homo sapiens, HEK293, 0.5 h). In addition, the DC50 in test [2] was more than 50000 nM. Besides, in test [5] (setting [9]), the Emax is 9.24%. The EC50 in test [6] is more than 50000 nM.
In the case of `O=C(O)COc1cccc2c1C(=O)N(C1CCC(=O)NC1=O)C2=O` (stereo not given), the IC50 is more than 50000 nM in test [1] (Homo sapiens, HEK293, 0.5 h) and 830 nM in test [4] (Homo sapiens, HEK293, 0.5 h). The DC50 in test [2] is more than 50000 nM. For the same compound, the Emax in test [5] (setting [9]) came to 7.58%. Besides, in test [6], the EC50 was more than 50000 nM.
Turning to `Cc1ccc(C(=O)NCCOCCN(C)C(=O)C[C@@H]2N=C(c3ccc(Cl)cc3)c3c(sc(C)c3C)-n3c(C)nnc32)cc1N1CCC(=O)NC1=O`, the IC50 in test [1] (Homo sapiens, HEK293, 0.5 h) worked out at 3200 nM. Further, the DC50 in test [2] was 23 nM. The same compound gave a relative binding affinity (RBA) in test [3] of 5.
For `Cc1ccc(C(=O)O)cc1N1CCC(=O)NC1=O`, the IC50 in test [1] (Homo sapiens, HEK293, 0.5 h) is more than 50000 nM; in test [4] (Homo sapiens, HEK293, 0.5 h) it was 1940 nM. Also, the DC50 in test [2] is more than 21700 nM. In addition, the Emax in test [5] (setting [9]) was determined as 7.84%. In addition, the EC50 in test [6] was more than 50000 nM.
As to `Cc1ccc(C(=O)N(C)CCN2CCN(C(=O)C[C@@H]3N=C(c4ccc(Cl)cc4)c4c(sc(C)c4C)-n4c(C)nnc43)CC2)cc1N1CCC(=O)NC1=O`, the IC50 in test [1] (Homo sapiens, HEK293, 0.5 h) is 4500 nM. The DC50 in test [2] was 88 nM. Moreover, in test [3], the relative binding affinity (RBA) turned out to be 0.9.
Take `Cc1sc2c(c1C)C(c1ccc(Cl)cc1)=N[C@@H](CC(=O)N(C)CCOCCNC(=O)COc1cccc3c1C(=O)N(C1CCC(=O)NC1=O)C3=O)c1nnc(C)n1-2` (stereo not given in full): the IC50 in test [1] (Homo sapiens, HEK293, 0.5 h) worked out at 1600 nM. For the same compound, in test [2], the DC50 turned out to be 7100 nM. In test [3], this compound displayed a relative binding affinity (RBA) of 9.6.
`Cc1sc2c(c1C)C(c1ccc(Cl)cc1)=N[C@@H](CC(=O)O)c1nnc(C)n1-2`: the IC50 in test [1] (Homo sapiens, HEK293, 0.5 h) is more than 50000 nM; in test [4] (Homo sapiens, HEK293, 0.5 h), more than 50000 nM. For the same compound, the DC50 in test [2] was more than 50000 nM. In addition, the Emax in test [5] (0.5 h) is 14.23%. For the same compound, the EC50 in test [6] is more than 50000 nM.
Regarding `Cc1sc2c(c1C)C(c1ccc(Cl)cc1)=N[C@@H](CC(=O)N1CCN(CCN(C)C(=O)COc3cccc4c3C(=O)N(C3CCC(=O)NC3=O)C4=O)CC1)c1nnc(C)n1-2` (stereo not given in full), the IC50 in test [1] (Homo sapiens, HEK293, 0.5 h) was 71 nM. In test [2], the DC50 was 241 nM. The compound also had a relative binding affinity (RBA) in test [3] of 25.
Consider `O=C1CCC(N2C(=O)c3cccc(OCC(=O)ON4C(=O)CCC4=O)c3C2=O)C(=O)N1` (stereo not given), for which the IC50 in test [1] (Homo sapiens, HEK293, 0.5 h) was 7420 nM; in test [4] (Homo sapiens, HEK293, 0.5 h), 1050 nM. For the same compound, the DC50 in test [2] was more than 50000 nM. Further, in test [5] (setting [9]), the Emax was 11.9%. For the same compound, the EC50 in test [6] was more than 50000 nM.
In the case of `Cc1ccc(C(=O)N2CCC(Oc3cnc(N4CCN(C(=O)C[C@@H]5N=C(c6ccc(Cl)cc6)c6c(sc(C)c6C)-n6c(C)nnc65)CC4)nc3)CC2)cc1N1CCC(=O)NC1=O`, the IC50 in test [1] (Homo sapiens, HEK293, 0.5 h) was determined as 100 nM. Further, in test [2], the DC50 stood at 20 nM. The same compound displayed a relative binding affinity (RBA) in test [3] of 0.9.
With `Cc1sc2c(c1C)C(c1ccc(Cl)cc1)=N[C@@H](CC(=O)NCCCCNC(=O)COc1cccc3c1C(=O)N(C1CCC(=O)NC1=O)C3=O)c1nnc(C)n1-2` (stereo in doubt; form 1), the IC50 in test [1] (hek293) is 2200 nM; in test [4] (Homo sapiens, HEK293, 0.5 h), 90 nM. Besides, the Emax at 10 µM in test [7] came to 25.2%.
Regarding `O=C1CCC(=O)N1O`, the IC50 in test [1] (Homo sapiens, HEK293, 0.5 h) was more than 50000 nM; in test [4] (Homo sapiens, HEK293, 0.5 h) it was more than 50000 nM. Further, in test [2], the DC50 was more than 50000 nM. For the same compound, in test [5] (setting [9]), the Emax is 10.8%. Moreover, in test [6], the EC50 is more than 50000 nM.
Turning to `Cc1sc2c(c1C)C(c1ccc(Cl)cc1)=N[C@@H](CC(=O)N[C@H]1C[C@H](N(C)C(=O)COc3cccc4c3C(=O)N(C3CCC(=O)NC3=O)C4=O)C1)c1nnc(C)n1-2` (stereo not given in full), the IC50 in test [1] (Homo sapiens, HEK293, 0.5 h) was found to be 89 nM. In addition, the DC50 in test [2] amounted to 110 nM. Also, the relative binding affinity (RBA) in test [3] stood at 25.
As to `Cc1sc2c(c1C)C(c1ccc(Cl)cc1)=N[C@@H](CC(=O)N1CCN(c3ncc(OC4CCN(C(=O)COc5cccc6c5C(=O)N(C5CCC(=O)NC5=O)C6=O)CC4)cn3)CC1)c1nnc(C)n1-2` (stereo not given in full), the IC50 in test [1] (Homo sapiens, HEK293, 0.5 h) is 70 nM. The DC50 in test [2] amounted to 6 nM. In addition, the relative binding affinity (RBA) in test [3] worked out at 2.3.
With `Cc1sc2c(c1C)C(c1ccc(Cl)cc1)=N[C@@H](CC(=O)NCCCCNC(=O)COc1cccc3c1C(=O)N(C1CCC(=O)NC1=O)C3=O)c1nnc(C)n1-2` (stereo in doubt; form 2), the figures for the IC50 in test [1] (hek293) and in test [4] (hek293) were 930 nM and 56 nM, respectively. Besides, the Emax at 12 µM in test [8] came to 21.7%.
In the case of `Cc1sc2c(c1C)C(c1ccc(Cl)cc1)=N[C@@H](CC(=O)ON1C(=O)CCC1=O)c1nnc(C)n1-2`, the IC50 was more than 50000 nM in test [1] (Homo sapiens, HEK293, 0.5 h) and more than 50000 nM in test [4] (Homo sapiens, HEK293, 0.5 h). Besides, the DC50 in test [2] was more than 50000 nM. Further, the Emax in test [5] (setting [9]) is 5.26%. In addition, in test [6], the EC50 is more than 50000 nM.
